Test results: ChEMBL document CHEMBL1147895, “Novel synthetic approach to N-aryl-4-(3-pyridyl)thiazol-2-amine and analogues using HMCM-41 as catalyst, and their biological evaluation as human platelet aggregation inhibitors” (Eur J Med Chem, 2007)

System: Platelet
Test: Inhibition of ADP-induced human platelet aggregation
Type: functional, cell-based
In short: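 Human PRP from fasted, medication-free healthy male volunteers: citrated blood (0.38% final) spun at 800 rpm for 10 min; PPP from a 2500 rpm, 10 min spin. Compounds in DMSO (0.01% final) preincubated 2 min at 37 °C before ADP activation. Born turbidimetry; maximum curve height read, % inhibition versus vehicle; IC50 from linear regression of % inhibition against concentration.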

Row | IC50 [µM] | SMILES
1 | > 10 | CC(C)(C(=O)O)N1CCC(Nc2nc(-c3ccc(C(=N)N)cc3)cs2)CC1
2 | 2.89 | c1cncc(-c2csc(Nc3cccc4ccccc34)n2)c1
3 | 0.25 | CC(C(=O)O)N1CCC(Nc2nc(-c3ccc(C(=N)N)cc3)cs2)CC1 (stereo not drawn)
4 | 0.065 | N=C(N)c1ccc(-c2csc(NC3CCN(C(C(=O)O)c4ccccc4)CC3)n2)cc1 (stereo not drawn)
5 | 6 | N=C(N)c1ccc(-c2csc(NC3CCN(C(C(=O)O)c4ccccc4Cl)CC3)n2)cc1 (stereo not drawn)
6 | 2 | Cc1ccc(Nc2nc(-c3cccnc3)cs2)cc1
7 | 0.484 | Fc1ccccc1Nc1nc(-c2cccnc2)cs1

The remaining lines, values behind:

Row | SMILES | IC50 [µM]
8 | Nc1nc(-c2cccnc2)c[s+]1[O-] (stereo not drawn) | 1.41
9 | CN(c1nc(-c2ccc(C(=N)N)cc2)cs1)C1CCN(CC(=O)O)CC1 | 0.16
10 | N=C(N)c1ccc(-c2csc(NC3CCN(CC(=O)O)CC3)n2)cc1 | 0.042
11 | N=C(N)c1ccc(-c2csc(N(Cc3ccccc3)C3CCN(CC(=O)O)CC3)n2)cc1 | 0.23
12 | N=C(N)c1ccc(-c2csc(N(CCC(=O)O)C3CCN(CC(=O)O)CC3)n2)cc1 | 0.046
13 | N=C(N)c1ccc(-c2csc(N(CC(=O)O)C3CCN(CC(=O)O)CC3)n2)cc1 | 0.17
14 | CCc1ccccc1Nc1nc(-c2cccnc2)cs1 | 1.35
15 | N=C(N)c1ccc(-c2csc(NC3CCN(C(CC(=O)O)C(=O)O)CC3)n2)cc1 (stereo not drawn) | 0.085
16 | N=C(N)c1ccc(-c2csc(N(CCCC(=O)O)C3CCN(CC(=O)O)CC3)n2)cc1 | 0.096
17 | CCc1cccc(CC)c1Nc1nc(-c2cccnc2)cs1 | 2.19
18 | N=C(N)c1ccc(-c2csc(NC3CCN(CCC(=O)O)CC3)n2)cc1 | 1.8
